Measurements taken from ChEMBL document CHEMBL5678806, “NMS-P937, an orally available, specific small-molecule polo-like kinase 1 inhibitor with antitumor activity in solid and hematologic malignancies” (Mol Cancer Ther, 2012).
Activity calls are given as the source filed them. The rule behind the calls is not given here.

How the values were obtained:
Activated CDC42 kinase 1 = Activated CDC42 kinase 1 (Homo sapiens, UniProt Q07912); experiment: Inhibition of ACK1 (unknown origin) in presence of [gamma-33P]ATP
[1] = molecular target: Tyrosine-protein kinase JAK1 (Homo sapiens, UniProt P23458); experiment: Inhibition of JAK1 (unknown origin) in presence of [gamma-33P]ATP
[2] = molecular target: Tyrosine-protein kinase Lyn (Homo sapiens, UniProt P07948); experiment: Inhibition of LYN (unknown origin) in presence of [gamma-33P]ATP
[3] = molecular target: Hepatocyte growth factor receptor (Homo sapiens, UniProt P08581); experiment: Inhibition of MET (unknown origin) in presence of [gamma-33P]ATP
[4] = molecular target: Calcium/calmodulin-dependent protein kinase type II subunit delta (Homo sapiens) (UniProt Q13557); experiment: Inhibition of recombinant full length human CaMKIIdelta assessed as residual activity at 0.1 uM relative to control
[5] = molecular target: PAS domain-containing serine/threonine-protein kinase (Homo sapiens) (UniProt Q96RG2); experiment: Inhibition of human PASK assessed as residual activity at 0.1 uM relative to control
[6] = molecular target: Casein kinase I isoform gamma-2 (Homo sapiens) (UniProt P78368); experiment: Inhibition of N-terminal 6His-tagged recombinant human CK1gamma2 ( 18 to end residues) expressed in baculovirus infected Sf21 cells assessed as residual activity at 1 uM relative to control
[7] = molecular target: Maternal embryonic leucine zipper kinase (Homo sapiens) (UniProt Q14680); experiment: Inhibition of N-terminal GST-tagged recombinant human MELK (1 to 340 residues) expressed in baculovirus infected Sf21 cells assessed as residual activity at 1 uM relative to control
[8] = molecular target: Phosphorylase b kinase gamma catalytic chain, liver/testis isoform (Homo sapiens) (UniProt P15735); experiment: Inhibition of GST-tagged recombinant human PhKgamma2 (1 to 301 residues) expressed in E. coli assessed as residual activity at 1 uM relative to control
[9] = molecular target: Tyrosine-protein kinase SYK (Homo sapiens, UniProt P43405); experiment: Inhibition of N-terminal His6-tagged recombinant full-length human Syk expressed in baculovirus infected Sf21 cells assessed as residual activity at 1 uM relative to control
LN-229 = experiment: Antiproliferative activity against human LN-229 cells assessed as inhibition of cell growth incubated for 72 hrs by cell-titer glo assay; format: functional, cell-based; details: LN-229, 72 h
In short: (§1)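 Cells seeded at 10,000–30,000/cm² (adherent) or 100,000/mL (nonadherent) in medium with 10% fetal calf serum; after 24 h, treated in duplicate with serial dilutions for 72 h. Viable cell number read by CellTiter-Glo luminescence; IC50 from sigmoidal fit; at least two independent experiments.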

SF-295 = experiment: Antiproliferative activity against human SF-295 cells assessed as inhibition of cell growth incubated for 72 hrs by cell-titer glo assay; format: functional, cell-based; details: SF-295, 72 h
In short: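 Cells from ATCC or ECACC, kept in supplier-recommended medium with 1% penicillin-streptomycin at 37°C, 5% CO₂. Seeded at 10,000–30,000/cm² (adherent) or 100,000/mL (nonadherent) in medium with 10% fetal calf serum. Dosed after 24 h in duplicate with serial dilutions. Viable cells read by CellTiter-Glo 72 h later. IC50 from sigmoidal fit. At least two independent experiments.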

HCC1954 = experiment: Antiproliferative activity against human HCC1954 cells assessed as inhibition of cell growth incubated for 72 hrs by cell-titer glo assay; format: functional, cell-based; details: HCC1954, 72 h; in short: as §1
COLO 205 = experiment: Antiproliferative activity against human COLO 205 cells assessed as inhibition of cell growth incubated for 72 hrs by cell-titer glo assay; format: functional, cell-based; details: COLO 205, 72 h
In short: (§2)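 Cells seeded 10,000–30,000/cm² (adherent) or 100,000/mL (suspension) in medium with 10% fetal calf serum; after 24 h treated in duplicate with serial dilutions for 72 h. Viable cells read by CellTiter-Glo luminescence; IC50 from sigmoidal fit; at least two independent experiments.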

SW-403 = experiment: Antiproliferative activity against human SW403 cells assessed as inhibition of cell growth incubated for 72 hrs by cell-titer glo assay; format: functional, cell-based; details: SW-403, 72 h
COLO-741 = experiment: Antiproliferative activity against human COLO-741 cells assessed as inhibition of cell growth incubated for 72 hrs by cell-titer glo assay; format: functional, cell-based; details: COLO-741, 72 h; in short: as §2
EKVX = experiment: Antiproliferative activity against human EKVX cells assessed as inhibition of cell growth incubated for 72 hrs by cell-titer glo assay; format: functional, cell-based; in short: as §2
THP-1 = experiment: Antiproliferative activity against human THP-1 cells assessed as inhibition of cell growth incubated for 72 hrs by cell-titer glo assay; format: functional, cell-based; details: THP-1, 72 h
Jurkat = experiment: Antiproliferative activity against human Jurkat cells assessed as inhibition of cell growth incubated for 72 hrs by cell-titer glo assay; format: functional, cell-based; in short: as §1
SU-DHL10 = experiment: Antiproliferative activity against human SU-DHL-10 cells assessed as inhibition of cell growth incubated for 72 hrs by cell-titer glo assay; format: functional, cell-based; details: SU-DHL10, 72 h
U-266 = experiment: Antiproliferative activity against human U-266 cells assessed as inhibition of cell growth incubated for 72 hrs by cell-titer glo assay; format: functional, cell-based; details: U-266, 72 h
[10] = Antiproliferative activity against human GM14788 cells assessed as inhibition of cell growth incubated for 72 hrs by cell-titer glo assay; format: functional, cell-based; details: GM14788, 72 h; in short: as §1
[11] = Volume of distribution at steady state in Sprague-Dawley rat at 10 mg/kg, iv by LC-MS analysis; format: ADME, organism-based; details: in vivo, read-out: Vdss
[12] = Cmax in Sprague-Dawley rat at 10 mg/kg, iv by LC-MS analysis; format: ADME, organism-based; details: in vivo
A2780 [13] = experiment: Induction of cell cycle arrest in human A2780 cells assessed as accumulation of cells in G2/M phase by measuring upregulated PLK1 expression incubated for 24 hrs by Western blotting analysis; format: functional, cell-based; details: dose 0.02-0.2 µmol/L
In short: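 A2780 ovarian carcinoma cells treated 24 h with a range of concentrations, with DMSO and nocodazole controls. 20 µg protein extract separated by SDS-PAGE and immunoblotted with chemiluminescent detection. Probed for total and phospho-Thr210 PLK1, phospho-Ser10 histone H3, phospho-Thr199 NPM and phospho-Tyr15 CDK1. Total NPM, tubulin and total CDK1 served as loading controls.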

HCT-116 = experiment: Antitumor activity against human HCT-116 cells xenografted in nu/nu mouse assessed as tumor growth inhibition at 45 mg/kg, iv administered for 3 days relative to control; format: functional; details: HCT-116, 72 h, time 3 day, read-out: TGI
A2780 [14] = experiment: In vivo inhibition of PLK1 in human A2780 cells xenografted in nu/nu mouse assessed as decreased TCTP phosphorylation on Ser46 at 60 mg/kg, po administered for 2 hrs by immunohistochemistry analysis; format: functional, organism-based
[15] = Antitumor activity against human Acute myeloid leukemic cell xenografted in nu/nu mouse assessed as increase in median survival time at 120 mg/kg, po administered for 2 days and measured after 10 days in presence of cytarabine (reference value: 34 days); details: time 2 day

PAS domain-containing serine/threonine-protein kinase (Homo sapiens), sequence (Q96RG2 whole entry, the tested form may be a part, canonical isoform): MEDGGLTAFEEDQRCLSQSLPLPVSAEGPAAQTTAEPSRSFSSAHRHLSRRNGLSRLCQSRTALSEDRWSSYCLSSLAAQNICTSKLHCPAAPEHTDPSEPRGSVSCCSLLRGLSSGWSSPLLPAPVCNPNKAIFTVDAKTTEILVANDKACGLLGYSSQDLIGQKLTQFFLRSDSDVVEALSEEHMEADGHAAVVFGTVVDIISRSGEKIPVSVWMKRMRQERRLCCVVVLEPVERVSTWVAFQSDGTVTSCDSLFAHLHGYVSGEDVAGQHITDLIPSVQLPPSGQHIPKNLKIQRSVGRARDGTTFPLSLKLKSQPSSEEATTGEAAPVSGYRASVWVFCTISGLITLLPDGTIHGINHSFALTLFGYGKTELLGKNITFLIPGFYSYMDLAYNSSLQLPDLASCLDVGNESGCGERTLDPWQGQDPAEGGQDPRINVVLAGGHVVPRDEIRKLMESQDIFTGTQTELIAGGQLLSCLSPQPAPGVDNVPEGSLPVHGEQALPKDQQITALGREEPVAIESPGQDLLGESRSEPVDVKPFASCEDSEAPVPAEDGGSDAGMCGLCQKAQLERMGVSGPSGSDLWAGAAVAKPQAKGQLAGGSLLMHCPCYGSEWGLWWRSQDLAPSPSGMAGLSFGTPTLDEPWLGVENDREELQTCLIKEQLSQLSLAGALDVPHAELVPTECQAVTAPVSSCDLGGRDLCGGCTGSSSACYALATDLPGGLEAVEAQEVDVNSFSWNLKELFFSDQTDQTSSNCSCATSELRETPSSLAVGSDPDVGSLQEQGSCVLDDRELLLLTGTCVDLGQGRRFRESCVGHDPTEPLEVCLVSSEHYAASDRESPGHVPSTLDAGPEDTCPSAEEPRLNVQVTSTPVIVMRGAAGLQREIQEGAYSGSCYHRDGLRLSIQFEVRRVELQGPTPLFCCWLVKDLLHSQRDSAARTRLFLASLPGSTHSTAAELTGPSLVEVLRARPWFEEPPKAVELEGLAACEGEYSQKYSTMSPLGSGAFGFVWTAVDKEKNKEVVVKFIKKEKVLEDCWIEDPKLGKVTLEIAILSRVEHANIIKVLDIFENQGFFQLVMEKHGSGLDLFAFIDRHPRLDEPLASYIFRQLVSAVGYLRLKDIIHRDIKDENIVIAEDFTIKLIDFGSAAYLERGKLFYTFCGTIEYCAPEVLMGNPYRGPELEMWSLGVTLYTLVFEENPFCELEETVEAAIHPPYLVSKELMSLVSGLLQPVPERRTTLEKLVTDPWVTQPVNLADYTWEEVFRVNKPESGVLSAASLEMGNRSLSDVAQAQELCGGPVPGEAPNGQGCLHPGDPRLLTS
Tyrosine-protein kinase JAK1, sequence (P23458 whole entry): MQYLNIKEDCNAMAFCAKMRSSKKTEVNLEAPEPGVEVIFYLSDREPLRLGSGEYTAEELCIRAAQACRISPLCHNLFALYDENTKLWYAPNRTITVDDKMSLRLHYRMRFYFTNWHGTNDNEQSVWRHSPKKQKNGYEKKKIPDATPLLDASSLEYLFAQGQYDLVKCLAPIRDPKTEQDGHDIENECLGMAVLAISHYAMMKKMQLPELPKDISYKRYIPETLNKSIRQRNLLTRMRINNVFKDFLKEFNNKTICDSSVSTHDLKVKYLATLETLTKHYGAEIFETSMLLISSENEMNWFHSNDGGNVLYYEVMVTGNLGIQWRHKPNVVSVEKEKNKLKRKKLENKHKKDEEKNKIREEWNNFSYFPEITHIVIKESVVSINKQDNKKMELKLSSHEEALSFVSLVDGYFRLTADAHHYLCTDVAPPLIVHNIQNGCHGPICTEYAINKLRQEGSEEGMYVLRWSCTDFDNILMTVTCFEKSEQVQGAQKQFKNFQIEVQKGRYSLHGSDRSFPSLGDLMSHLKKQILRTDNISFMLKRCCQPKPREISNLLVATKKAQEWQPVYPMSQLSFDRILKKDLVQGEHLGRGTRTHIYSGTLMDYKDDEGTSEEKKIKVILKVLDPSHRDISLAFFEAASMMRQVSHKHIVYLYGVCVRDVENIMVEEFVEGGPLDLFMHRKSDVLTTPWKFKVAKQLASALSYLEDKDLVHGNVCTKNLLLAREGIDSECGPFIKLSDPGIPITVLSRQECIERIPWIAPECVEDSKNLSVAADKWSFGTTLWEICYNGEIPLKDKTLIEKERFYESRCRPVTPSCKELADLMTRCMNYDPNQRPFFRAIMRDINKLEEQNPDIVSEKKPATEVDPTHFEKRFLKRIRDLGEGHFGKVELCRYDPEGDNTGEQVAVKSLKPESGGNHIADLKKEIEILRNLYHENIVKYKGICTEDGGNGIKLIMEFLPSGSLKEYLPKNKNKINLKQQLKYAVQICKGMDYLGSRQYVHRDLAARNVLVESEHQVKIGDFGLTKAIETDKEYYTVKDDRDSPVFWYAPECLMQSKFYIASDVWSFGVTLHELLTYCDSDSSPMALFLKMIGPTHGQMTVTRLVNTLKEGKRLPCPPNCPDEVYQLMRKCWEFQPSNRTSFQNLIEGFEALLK
Maternal embryonic leucine zipper kinase (Homo sapiens), sequence (Q14680 whole entry, looked up, the tested form may be a part, canonical isoform): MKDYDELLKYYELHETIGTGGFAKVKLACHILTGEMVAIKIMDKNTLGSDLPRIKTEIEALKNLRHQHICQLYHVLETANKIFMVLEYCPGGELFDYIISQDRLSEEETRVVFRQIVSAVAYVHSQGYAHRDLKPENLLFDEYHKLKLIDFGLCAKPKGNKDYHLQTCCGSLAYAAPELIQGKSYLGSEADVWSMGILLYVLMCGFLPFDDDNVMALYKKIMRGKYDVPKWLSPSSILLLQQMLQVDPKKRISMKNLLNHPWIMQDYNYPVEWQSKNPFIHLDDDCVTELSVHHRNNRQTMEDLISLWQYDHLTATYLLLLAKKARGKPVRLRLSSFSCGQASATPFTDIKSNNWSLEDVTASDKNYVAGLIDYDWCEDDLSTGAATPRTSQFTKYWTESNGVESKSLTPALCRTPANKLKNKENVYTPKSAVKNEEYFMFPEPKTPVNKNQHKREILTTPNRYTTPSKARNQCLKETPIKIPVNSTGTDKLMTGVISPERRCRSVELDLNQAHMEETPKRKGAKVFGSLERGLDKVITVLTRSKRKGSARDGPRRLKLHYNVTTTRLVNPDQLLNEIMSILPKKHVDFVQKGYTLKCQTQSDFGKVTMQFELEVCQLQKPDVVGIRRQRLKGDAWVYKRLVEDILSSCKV
Casein kinase I isoform gamma-2 (Homo sapiens), sequence (P78368 whole entry, looked up, the tested form may be a part, canonical isoform): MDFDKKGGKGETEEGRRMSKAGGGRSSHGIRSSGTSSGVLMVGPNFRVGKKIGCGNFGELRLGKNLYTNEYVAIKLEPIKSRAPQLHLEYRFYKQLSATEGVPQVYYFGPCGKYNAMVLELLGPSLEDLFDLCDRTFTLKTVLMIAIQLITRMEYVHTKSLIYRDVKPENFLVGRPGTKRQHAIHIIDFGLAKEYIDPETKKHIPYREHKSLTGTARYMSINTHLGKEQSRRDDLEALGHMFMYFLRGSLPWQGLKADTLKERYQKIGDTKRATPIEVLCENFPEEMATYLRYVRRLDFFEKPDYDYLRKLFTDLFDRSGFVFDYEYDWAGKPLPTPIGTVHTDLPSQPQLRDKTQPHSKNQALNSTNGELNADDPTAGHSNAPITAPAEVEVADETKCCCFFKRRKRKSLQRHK
Hepatocyte growth factor receptor, sequence (P08581 whole entry): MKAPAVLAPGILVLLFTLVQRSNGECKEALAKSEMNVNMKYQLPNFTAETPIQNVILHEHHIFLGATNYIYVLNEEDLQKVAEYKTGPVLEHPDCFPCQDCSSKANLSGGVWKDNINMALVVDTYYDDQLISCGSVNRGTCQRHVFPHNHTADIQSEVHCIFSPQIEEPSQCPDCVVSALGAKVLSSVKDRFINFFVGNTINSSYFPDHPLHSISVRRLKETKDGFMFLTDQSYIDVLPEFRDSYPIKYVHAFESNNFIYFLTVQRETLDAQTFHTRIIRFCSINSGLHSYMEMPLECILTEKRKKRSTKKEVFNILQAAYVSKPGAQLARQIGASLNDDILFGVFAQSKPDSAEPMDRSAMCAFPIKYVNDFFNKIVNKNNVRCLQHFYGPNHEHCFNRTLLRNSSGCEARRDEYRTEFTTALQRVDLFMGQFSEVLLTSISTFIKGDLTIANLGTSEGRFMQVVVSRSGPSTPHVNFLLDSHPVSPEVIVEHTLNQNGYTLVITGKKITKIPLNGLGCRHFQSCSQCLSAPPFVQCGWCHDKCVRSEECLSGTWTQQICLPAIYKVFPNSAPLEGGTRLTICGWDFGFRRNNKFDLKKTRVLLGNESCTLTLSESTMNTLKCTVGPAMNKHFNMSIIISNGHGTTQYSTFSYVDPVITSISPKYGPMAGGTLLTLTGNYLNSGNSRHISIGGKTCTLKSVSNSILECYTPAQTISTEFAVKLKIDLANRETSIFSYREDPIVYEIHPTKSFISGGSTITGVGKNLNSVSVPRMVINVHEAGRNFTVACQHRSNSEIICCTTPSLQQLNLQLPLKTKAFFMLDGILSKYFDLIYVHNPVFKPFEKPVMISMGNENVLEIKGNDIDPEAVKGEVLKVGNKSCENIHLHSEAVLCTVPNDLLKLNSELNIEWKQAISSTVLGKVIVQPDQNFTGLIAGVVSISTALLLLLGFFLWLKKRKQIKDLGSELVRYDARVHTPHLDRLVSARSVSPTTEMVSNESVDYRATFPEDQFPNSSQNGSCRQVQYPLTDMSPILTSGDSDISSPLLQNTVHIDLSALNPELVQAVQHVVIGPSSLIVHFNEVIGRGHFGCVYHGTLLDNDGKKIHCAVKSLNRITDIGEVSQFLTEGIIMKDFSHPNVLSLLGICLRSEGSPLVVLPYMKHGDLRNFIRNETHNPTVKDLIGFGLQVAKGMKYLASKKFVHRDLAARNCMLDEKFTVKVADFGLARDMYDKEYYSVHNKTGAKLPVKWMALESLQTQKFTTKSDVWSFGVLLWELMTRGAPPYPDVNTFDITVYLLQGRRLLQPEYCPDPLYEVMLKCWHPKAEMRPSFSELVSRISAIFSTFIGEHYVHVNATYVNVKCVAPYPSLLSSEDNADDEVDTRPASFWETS

For `CN1CCN(c2ccc(OC(F)(F)F)c(Nc3ncc4c(n3)-c3c(c(C(N)=O)nn3CCO)CC4)c2)CC1` [ONVANSERTIB], the IC50 (Activated CDC42 kinase 1) was greater than 10000 nM, the IC50 [1] was greater than 10000 nM and the IC50 [2] was greater than 10000 nM. For the same molecule, the IC50 [3] was greater than 10000 nM, the Activity [4] was 88% and the Activity [5] was 127%. For the same molecule, the Activity [6] was 69%, the Activity [7] was 71% and the Activity [8] was 88%. The Activity [9] was 89%, the IC50 (LN-229) was 62 nM and the IC50 (SF-295) was 386 nM. It also gave an IC50 (HCC1954) of 15 nM, an IC50 (COLO 205) of 32 nM and an IC50 (SW-403) of 46 nM. For the same molecule, the IC50 (COLO-741) was 108 nM, the IC50 (EKVX) was 196 nM and the IC50 (THP-1) was 32 nM. The IC50 (Jurkat) was 48 nM, the IC50 (SU-DHL10) was 43 nM and the IC50 (U-266) was 40 nM. It also gave an IC50 [10] of 82 nM, a Vd [11] of 2.8 L/kg and a Cmax [12] of 6.8 µM. For the same molecule, the Activity (A2780 [13]) was “Dose-Dependent Effect”, the inhibition in vivo at 45 mg/kg (HCT-116) was 83% and the inhibition (A2780 [14]) was “Active”. It also gave a Time [15] of 79 days.
